Results taken from paper PMC9071996 (RSC Advances, 2019).

How the values were obtained:
[1] = test system: GES-1 cells; experiment: MTS cytotoxicity assay, normal GES-1 cells; assay type: cell-based; conditions: Homo sapiens, GES1, 72 h, read-out: IC50 (μM) GES-1
[2] = test system: MDA-MB-231 cells; experiment: Annexin V-APC/7-AAD apoptosis assay; assay type: cell-based, human; conditions: 72 h, control 1.98%
Procedure, shortened: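 MDA-MB-231 cells exposed to test compound at 2.5, 5 or 10 μM for 72 h, with untreated cells as control. Cells then double-stained with Annexin V-APC and 7-AAD and analysed by flow cytometry. Annexin V+/7-AAD− cells scored as early apoptotic. 7-AAD-positive Annexin V+ cells scored as late apoptotic. Results shown as dot-plot quadrants and a histogram.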

[3] = test system: RPMI-8226 cells; experiment: MTS cytotoxicity assay, RPMI-8226; assay type: cell-based; conditions: Homo sapiens, RPMI-8226, 72 h, read-out: IC50 (μM) RPMI-8226
Procedure, shortened: (§1)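 MTS viability assay in A549, MDA-MB-231 and RPMI-8226 human cancer cells. All compounds were first screened at 10 and 50 μM. Compounds that crossed a set viability threshold in this screen went on to IC50 determination.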

[4] = test system: A549 cells; experiment: MTS cytotoxicity assay, A549; assay type: cell-based; conditions: Homo sapiens, A549, 72 h, read-out: IC50 (μM) A549
Procedure, shortened: as §1

[5] = test system: MDA-MB-231 cells; experiment: MTS cytotoxicity assay, MDA-MB-231; assay type: cell-based; conditions: Homo sapiens, MDA-MB-231, 72 h, read-out: IC50 (μM) MBA-MD-231
Procedure, shortened: as §1

[6] = test system: MDA-MB-231 cells; experiment: Mitochondrial membrane potential assay; assay type: cell-based, human; conditions: 72 h, control 3.9%
Procedure, shortened: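 Mitochondrial membrane potential measured by flow cytometry in MDA-MB-231 cells after 72 h with test compound at 2.5, 5 or 10 μM, against an untreated control. Red and green fluorescent populations were quantified. The green-fluorescent fraction was taken as cells with collapsed ΔΨm.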

[7] = test system: MDA-MB-231 cells; experiment: Cell cycle assay; assay type: cell-based, human; conditions: 72 h, control 56.86%
Procedure, shortened: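 Test compound applied to MDA-MB-231 cells at 2.5, 5 and 10 μM for 72 h. Cells stained with propidium iodide, and DNA content measured by flow cytometry. Percentages of cells in each cell-cycle phase were calculated against an untreated control.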

[8] = test system: MDA-MB-231 cells; experiment: Western blot of apoptosis related proteins; assay type: cell-based, human; conditions: 2.5, 5 and 10 μM, 72 h, vs control
Procedure, shortened: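 Western blot on lysates of MDA-MB-231 cells treated for 72 h with test compound at 2.5, 5 and 10 μM, compared with untreated control. Proteins probed: Bcl-2, Bax, cytochrome C and caspase-3. β-actin served as internal reference, and band levels were analysed statistically.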

[9] = test system: MDA-MB-231 cells; experiment: Intracellular ROS level; assay type: cell-based, human

For `CC12CCC(c3c(-c4ccc(Cl)cc4)nc(N)nc31)C2(C)C` (stereo not drawn) [Compound 3f, 4-(4-Chlorophenyl)-8,9,9-trimethyl-5,6,7,8-tetrahydro-5,8-methanoquinazolin-2-amine], the IC50 [1] was greater than 50 µM, the “Apoptosis rate (%) (total early and late)” value ([2]; 2.5 μM) was 9.47% and the “Apoptosis rate (%) (total early and late)” value ([2]; 10 μM) was 57.9%. For the same compound, the IC50 [3] was 8.64 ± 0.24 µM, the IC50 [4] was 7.65 ± 0.21 µM and the IC50 [5] was 5 ± 0.14 µM. The “Percentage (%) green fluorescence (cells with a collapsed ΔΨm)” value ([6]; 2.5 μM) was 10.4%, the “Percentage (%) green fluorescence (cells with a collapsed ΔΨm)” value ([6]; 5 μM) was 33.6% and the “Percentage (%) green fluorescence (cells with a collapsed ΔΨm)” value ([6]; 10 μM) was 53.2%. The “percentage of cells in G0/G1 phase” value ([7]; 2.5 μM) was 64.89%, the “percentage of cells in G0/G1 phase” value ([7]; 5 μM) was 78.02% and the “percentage of cells in G0/G1 phase” value ([7]; 10 μM) was 81.72%. The “expression of anti-apoptosis protein Bcl-2” value [8] was “downregulated dose-dependently”, the “expression of caspase-3” value [8] was “upregulation” and the “expression of cytochrome C” value [8] was “upregulation”. For the same compound, the “expression of pro-apoptotic protein Bax” value [8] was “up-regulated”, the “level of ROS (DCFH-DA positive cells)” value ([9]; 10.0 μM, 72 h, control 5.13%) was 63.4% and the “increase of ROS level in comparison to the control group” value ([9]; 10 μM, 63.4% vs control 5.13%) was roughly 12 times.
